# Measurements published in ChEMBL document CHEMBL3259551, “Novel delta opioid receptor agonists with oxazatricyclodecane structure” (ACS Med Chem Lett, 2014).
# Legend:
# Mu-type opioid receptor [1] = biological target: Mu-type opioid receptor (Mus musculus, UniProt P42866); experiment: Displacement of [3H]DAMGO from mu opioid receptor in mouse whole brain […] membrane; assay type: tissue-based
# Summary of the method: (§1)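 Competitive binding run in duplicate. MOR used [3H]DAMGO and DOR used [3H]DPDPE, both on mouse whole-brain membranes without cerebellum. KOR used [3H]U-69,593 on guinea pig cerebellum membranes.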
# Mu-type opioid receptor [2] = biological target: T1, Mu-type opioid receptor (Homo sapiens, UniProt P35372); experiment: Agonist activity at human mu opioid receptor expressed in HEK293 cells by CellKey method relative to DAMDO; assay type: cell-based
# [3] = biological target: T2, Kappa-type opioid receptor (Homo sapiens, UniProt P41145); experiment: Agonist activity at human kappa opioid receptor expressed in HEK293 cells by CellKey method relative to (-)U50488H; assay type: cell-based
# Summary of the method: (§2)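 Label-free CellKey impedance biosensor readout of receptor activity in HEK293 cells expressing human MOR, DOR or KOR, run in duplicate. Emax is the % of the response to DAMGO for MOR, SNC80 for DOR and (−)-U-50,488H for KOR.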
# [4] = biological target: Kappa-type opioid receptor (Cavia porcellus, UniProt P41144); experiment: Displacement of [3H]U69593 from kappa opioid receptor in guinea pig cerebellum membrane; summary of the method: as §1
# [5] = biological target: T3, Delta-type opioid receptor (Homo sapiens, UniProt P41143); experiment: Agonist activity at human delta opioid receptor expressed in HEK293 cells by CellKey method; assay type: cell-based; summary of the method: as §2
# [6] = biological target: T2, Kappa-type opioid receptor; experiment: Agonist activity at human kappa opioid receptor expressed in HEK293 cells by CellKey method; assay type: cell-based
# Summary of the method: (§3)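 Label-free CellKey impedance biosensor readout of receptor activity in HEK293 cells expressing human MOR, DOR or KOR, run in duplicate.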
# Mu-type opioid receptor [7] = biological target: T1, Mu-type opioid receptor; experiment: Agonist activity at human mu opioid receptor expressed in CHO cells assessed as [35S]-GTP[gammaS] binding; assay type: cell-based
# Summary of the method: (§4)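 Human MOR, DOR or KOR expressed in CHO cells; [35S]GTPγS binding run in duplicate. Emax is the % of the response to DAMDO for MOR, SNC80 for DOR and U-69,593 for KOR.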
# Mu-type opioid receptor [8] = biological target: T1, Mu-type opioid receptor; experiment: Agonist activity at human mu opioid receptor expressed in HEK293 cells by CellKey method; assay type: cell-based; summary of the method: as §3
# [9] = biological target: T3, Delta-type opioid receptor; experiment: Agonist activity at human delta opioid receptor expressed in HEK293 cells by CellKey method relative to SNC80; assay type: cell-based; summary of the method: as §2
# [10] = Selectivity ratio of Ki for guinea pig kappa opioid receptor to Ki for mouse delta opioid receptor
# [11] = biological target: T2, Kappa-type opioid receptor; experiment: Agonist activity at human kappa opioid receptor expressed in CHO cells assessed as [35S]-GTP[gammaS] binding relative to U69593; assay type: functional, cell-based; summary of the method: as §4
# Mus musculus [12] = species on record: Mus musculus; experiment: Selectivity ratio of Ki for mouse mu opioid receptor to Ki for mouse delta opioid receptor
# [13] = biological target: T3, Delta-type opioid receptor; experiment: Agonist activity at human delta opioid receptor expressed in CHO cells assessed as [35S]-GTP[gammaS] binding; assay type: functional, cell-based; summary of the method: as §4
# Mu-type opioid receptor [14] = biological target: T1, Mu-type opioid receptor; experiment: Agonist activity at human mu opioid receptor expressed in CHO cells assessed as [35S]-GTP[gammaS] binding relative to DAMDO; assay type: cell-based; summary of the method: as §4
# [15] = biological target: T2, Kappa-type opioid receptor; experiment: Agonist activity at human kappa opioid receptor expressed in CHO cells assessed as [35S]-GTP[gammaS] binding; assay type: functional, cell-based; summary of the method: as §4
# [16] = biological target: T3, Delta-type opioid receptor; experiment: Agonist activity at human delta opioid receptor expressed in CHO cells assessed as [35S]-GTP[gammaS] binding relative to SNC80; assay type: functional, cell-based; summary of the method: as §4
# [17] = biological target: Delta-type opioid receptor (Mus musculus, UniProt P32300); experiment: Displacement of [3H]DPDPE from delta opioid receptor in mouse whole brain […] membrane; assay type: tissue-based
# Summary of the method: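 Competitive binding run in duplicate. MOR used [3H]DAMGO and DOR used [3H]DPDPE, both on mouse whole-brain membranes without cerebellum.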
# Mus musculus [18] = experiment: Toxicity in mouse assessed as induction of convulsion at 1 to 10 mg/kg, sc; assay type: organism-based; parameters: dose 1-10 mg/kg, route subcutaneous; conditions: in vivo
# Summary of the method: (§5)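 Mice dosed subcutaneously, then scored in the acetic acid writhing test and watched for convulsive behaviour. […] taken from the dose–response. Antagonist reversal tested with NTI, β-FNA or nor-BNI. Groups compared against saline-treated mice by one-way ANOVA with Bonferroni's test.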
# Mus musculus [19] = experiment: Analgesic activity in sc dosed mouse assessed as inhibition of acetic acid-induced writhing treated after 15 mins of acetic acid-challenge; assay type: functional; summary of the method: as §5
# T2 sequence (P41145 whole entry): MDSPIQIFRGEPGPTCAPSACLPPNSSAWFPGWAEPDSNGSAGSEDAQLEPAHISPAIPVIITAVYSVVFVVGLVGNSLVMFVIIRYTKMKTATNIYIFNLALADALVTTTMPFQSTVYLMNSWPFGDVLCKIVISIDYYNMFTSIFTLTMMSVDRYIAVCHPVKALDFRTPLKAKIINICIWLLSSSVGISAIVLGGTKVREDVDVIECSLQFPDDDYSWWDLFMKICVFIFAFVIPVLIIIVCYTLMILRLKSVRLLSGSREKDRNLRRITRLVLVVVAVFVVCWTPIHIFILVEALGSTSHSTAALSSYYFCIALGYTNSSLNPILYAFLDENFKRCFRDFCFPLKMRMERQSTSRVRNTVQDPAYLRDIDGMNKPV
# T1 sequence (P35372 whole entry): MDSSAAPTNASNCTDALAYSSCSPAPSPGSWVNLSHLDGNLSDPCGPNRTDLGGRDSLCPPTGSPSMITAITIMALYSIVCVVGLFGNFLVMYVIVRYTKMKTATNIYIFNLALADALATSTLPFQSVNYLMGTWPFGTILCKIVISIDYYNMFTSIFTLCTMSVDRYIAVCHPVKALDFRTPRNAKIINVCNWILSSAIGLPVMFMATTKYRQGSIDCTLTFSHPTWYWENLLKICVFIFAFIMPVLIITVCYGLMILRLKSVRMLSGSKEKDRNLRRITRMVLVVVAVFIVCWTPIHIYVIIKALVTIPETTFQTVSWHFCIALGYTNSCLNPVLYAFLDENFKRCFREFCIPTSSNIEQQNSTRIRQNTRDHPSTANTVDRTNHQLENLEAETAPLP
# T3 sequence (P41143 whole entry): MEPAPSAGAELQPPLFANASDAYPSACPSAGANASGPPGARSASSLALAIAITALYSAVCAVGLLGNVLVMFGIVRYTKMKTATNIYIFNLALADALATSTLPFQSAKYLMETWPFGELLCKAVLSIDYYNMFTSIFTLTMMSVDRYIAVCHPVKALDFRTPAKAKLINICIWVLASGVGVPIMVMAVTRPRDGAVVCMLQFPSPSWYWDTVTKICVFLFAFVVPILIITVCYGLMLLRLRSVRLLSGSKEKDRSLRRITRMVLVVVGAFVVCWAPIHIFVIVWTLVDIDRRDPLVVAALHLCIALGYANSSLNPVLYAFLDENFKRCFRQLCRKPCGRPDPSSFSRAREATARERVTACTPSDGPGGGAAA
# Mu-type opioid receptor (Mus musculus, UniProt P42866), sequence (P42866 whole entry): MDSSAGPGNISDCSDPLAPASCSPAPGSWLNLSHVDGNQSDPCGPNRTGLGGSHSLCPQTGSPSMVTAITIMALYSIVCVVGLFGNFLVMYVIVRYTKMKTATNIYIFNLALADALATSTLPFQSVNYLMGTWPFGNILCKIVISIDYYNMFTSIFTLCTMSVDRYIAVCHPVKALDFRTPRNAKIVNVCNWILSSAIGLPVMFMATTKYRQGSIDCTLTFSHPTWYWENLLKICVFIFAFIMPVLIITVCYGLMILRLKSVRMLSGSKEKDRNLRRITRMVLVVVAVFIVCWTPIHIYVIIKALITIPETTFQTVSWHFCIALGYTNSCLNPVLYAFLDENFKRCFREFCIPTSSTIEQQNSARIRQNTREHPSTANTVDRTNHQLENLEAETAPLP
# Kappa-type opioid receptor (Cavia porcellus, UniProt P41144), sequence (P41144 whole entry): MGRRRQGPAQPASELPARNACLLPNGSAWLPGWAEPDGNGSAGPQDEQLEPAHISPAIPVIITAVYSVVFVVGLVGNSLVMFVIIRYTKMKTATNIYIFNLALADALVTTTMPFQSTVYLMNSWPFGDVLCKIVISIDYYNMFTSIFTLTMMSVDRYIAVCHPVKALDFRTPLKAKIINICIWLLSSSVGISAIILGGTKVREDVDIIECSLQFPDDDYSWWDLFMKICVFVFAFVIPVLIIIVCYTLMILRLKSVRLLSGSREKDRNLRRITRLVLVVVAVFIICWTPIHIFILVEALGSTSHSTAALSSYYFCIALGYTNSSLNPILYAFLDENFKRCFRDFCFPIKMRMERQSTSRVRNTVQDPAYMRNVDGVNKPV
# Delta-type opioid receptor (Mus musculus, UniProt P32300), sequence (P32300 whole entry): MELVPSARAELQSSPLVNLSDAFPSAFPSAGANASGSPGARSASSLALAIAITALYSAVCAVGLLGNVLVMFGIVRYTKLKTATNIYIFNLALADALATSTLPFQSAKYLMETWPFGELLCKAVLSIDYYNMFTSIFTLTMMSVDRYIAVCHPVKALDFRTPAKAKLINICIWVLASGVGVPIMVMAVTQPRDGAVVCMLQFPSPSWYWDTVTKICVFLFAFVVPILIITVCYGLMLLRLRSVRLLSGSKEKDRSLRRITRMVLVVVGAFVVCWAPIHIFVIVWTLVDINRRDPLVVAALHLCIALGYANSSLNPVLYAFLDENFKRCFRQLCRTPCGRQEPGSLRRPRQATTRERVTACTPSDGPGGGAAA
Structure (SMILES),Ki (Mu-type opioid receptor [1]),Emax (Mu-type opioid receptor [2]),Emax [3],Ki [4],EC50 [5],EC50 [6],EC50 (Mu-type opioid receptor [7]),EC50 (Mu-type opioid receptor [8]),Emax [9],Ratio Ki [10],Emax [11],Ratio Ki (Mus musculus [12]),EC50 [13],Emax (Mu-type opioid receptor [14]),EC50 [15],Emax [16],Ki [17],Activity (Mus musculus [18]),inhibition (Mus musculus [19]),ED50 (Mus musculus [19]; 0.25 h)
C=CCN1C[C@H](C)N([C@H](c2ccc(C(=O)N(CC)CC)cc2)c2cccc(OC)c2)C[C@H]1C [SNC-80],695 nM,6.8%,5.9%,> 1000 nM,,,,,,,,,,,,,,,,
O=C1[C@H]2O[C@@]34CC[C@@]5(OCOc6c(O)ccc7c6[C@@]3(CCN(CC3CC3)[C@@H]4C7)[C@H]25)N1CCc1ccccc1,1.75 nM,4.8%,75.8%,1.94 nM,0.62 nM,2.4 nM,2.1 nM,5.2 nM,90.6%,1.7,51.2%,1.5,0.41 nM,19.7%,3.9 nM,103%,1.16 nM,,,
CC(C)CN1CC[C@@]23c4c5ccc(O)c4OCO[C@]46CC[C@@]2(O[C@H](C(=O)N4Cc2ccccc2)[C@H]63)[C@H]1C5,186 nM,12.2%,57.9%,119 nM,140 nM,333 nM,223 nM,400 nM,130%,17,65.6%,26.6,15.6 nM,8.4%,760 nM,96.4%,7 nM,,,
O=C1[C@H]2O[C@@]34CC[C@@]5(OCOc6c(O)ccc7c6[C@@]3(CCN(CCc3ccccc3)[C@@H]4C7)[C@H]25)N1Cc1ccccc1,45.9 nM,40.2%,22.6%,588 nM,20.5 nM,12500 nM,2.3 nM,639 nM,108%,227,,17.7,9.2 nM,83%,,115%,2.59 nM,,,
O=C1[C@H]2O[C@@]34CC[C@@]5(OCOc6c(O)ccc7c6[C@@]3(CCN(CC3CC3)[C@@H]4C7)[C@H]25)N1c1ccccc1,4.61 nM,8.8%,80.4%,1.69 nM,0.39 nM,1.2 nM,9 nM,1.2 nM,123%,3.2,42.9%,8.6,0.98 nM,25.6%,6.5 nM,118%,0.534 nM,,,
O=C1[C@H]2O[C@@]34CC[C@@]5(OCOc6c(O)ccc7c6[C@@]3(CCN(CC3CC3)[C@@H]4C7)[C@H]25)N1Cc1ccccc1,3.14 nM,9.6%,50.5%,5.14 nM,1.54 nM,39.8 nM,2.8 nM,1.8 nM,88.7%,16.4,69.1%,10,1.1 nM,13.7%,80.5 nM,92.8%,0.313 nM,,,
C=CCN1CC[C@@]23c4c5ccc(O)c4OCO[C@]46CC[C@@]2(O[C@H](C(=O)N4Cc2ccccc2)[C@H]63)[C@H]1C5,68.4 nM,11.3%,,56.6 nM,2 nM,,2.7 nM,5.1 nM,77.2%,46.2,74%,55.8,6.5 nM,5.4%,231 nM,94.6%,1.23 nM,,,
COc1ccc2c(c1O)[C@]13CCN(CC4CC4)[C@H](C2)[C@]12CC[C@]1(O)[C@H]3[C@H](O2)C(=O)N1Cc1ccccc1,47.7 nM,,,248 nM,,,,,,1.4,,0.27,,,,,175 nM,,,
CN1CC[C@@]23c4c5ccc(O)c4OCO[C@]46CC[C@@]2(O[C@H](C(=O)N4Cc2ccccc2)[C@H]63)[C@H]1C5,23.3 nM,36.1%,79.2%,200 nM,141 nM,307 nM,113 nM,1350 nM,138%,103,83.6%,12,11 nM,110%,478 nM,112%,1.94 nM,Non-toxic,Dose-dependent effect,5.26 mg/kg
